Assay results: PubChem BioAssay AID602223 (Southern Research Specialized Biocontainment Screening …, 2012)
Records with an inconclusive call do not appear. Calls of active or inactive are those of the source.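 The calls were made as follows: active = inhibition of 30% or more at any tested concentration; inactive = the rest, inconclusive results apart.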

Target: M1-family alanyl aminopeptidase (Plasmodium falciparum 3D7)
Assay: PfM1AAP enzyme inhibition, dose response, selectivity assay for PfM17LAP inhibitor project, biochemical, QFRET, H-Leu-NHMec substrate, set 2 (AID 602223)
Conditions: recombinant PfM1AAP, H-Leu-NHMec fluorogenic cleavage; for inhibition: at 100 µM (top of the series)
In short: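 Schedule: 90 min enzyme reaction at room temperature | System: Purified recombinant P. falciparum M1 aminopeptidase | Input: Enzyme at 5 µg/mL final | Replication: Each compound tested in triplicate | Medium: Tris buffer, pH 7.5, containing CoCl2 | Signal: Fluorescence of liberated NHMec, excitation 370 nm, emission 460 nm | Reagent: 0.1 mM fluorogenic substrate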

| Compound | IC50 [µM] | inhibition |
| --- | --- | --- |
| COc1ccc(CC(=O)NO)cc1 | 4.58 | – |
| O=C(Cc1ccc2c(c1)CCCC2)NO | 1.41 | – |
| CCCCOc1ccc(CC(=O)O)cc1 | – | inactive |
| CCCOc1ccc(CC(=O)OC)cc1 | – | inactive |
| COC(=O)Cc1ccc(OCCN(C)C)cc1 | – | inactive |
| O=C(Cc1ccc(OCc2ccccc2)cc1)NO | 2.89 | – |
| CC(C)COc1ccc(CC(=O)NO)cc1 | 23.2 | – |
| CCCCOc1ccc(C(=O)NO)cc1 | 99.1 | – |
| CCCCc1ccc(CC(=O)NO)cc1 | 2.57 | – |
| CC(C)(C(=O)NO)c1ccccc1 | – | inactive |
| CCCCOc1ccc(CC(=O)NO)cc1 | 14 | – |
| CCCCCCCCCC(=O)NO | 13.3 | – |
| O=C(Cc1ccc(Oc2ccccc2)cc1)NO | 5.45 | – |
| CCCCOc1ccc(CNc2c(N(O)Cc3ccccc3)c(=O)c2=O)cc1 | – | inactive |
| CCCCOc1ccc(CC(=O)N(C)O)cc1 | – | inactive |
| Cc1ccc(CC(=O)NO)cc1 | 5.77 | – |
| COc1ccc(CCCC(=O)NO)cc1 | 95.8 | – |
| CCCCOc1ccc(CNc2c(N(C)O)c(=O)c2=O)cc1 | – | inactive |
| CN(O)C(=O)Cc1ccc(OCc2ccccc2)cc1 | – | inactive |
| CCOc1ccc(CC(=O)NO)cc1 | 7 | – |
